Columns and labels:
[1] = target: Bromodomain-containing protein 3 (Homo sapiens) (UniProt Q15059); assay: Binding affinity to first bromodomain of BRD3 assessed as change in melting temperature at 100 uM by differential scanning fluorimetry
Outline: (§1)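 Thermal shift by differential scanning fluorimetry on a real-time PCR instrument. Bromodomain protein at 2 μM, compound at 100 μM, in 10 mM HEPES pH 7.5, 500 mM NaCl with SyproOrange dye diluted 1:1000. The observed melting temperature shift was measured in duplicate, and the average was reported.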

[2] = target: Histone acetyltransferase KAT2B (Homo sapiens) (UniProt Q92831); assay: Binding affinity to PCAF assessed as change in melting temperature at 100 uM by differential scanning fluorimetry; outline: as §1
[3] = target: T1, Bromodomain-containing protein 2 (Homo sapiens, UniProt P25440); assay: Displacement of H4Ac4 peptide from first bromodomain of human BRD2 by peptide displacement assay
Outline: (§2)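 AlphaScreen displacement of a biotinylated tetra-acetylated H4 peptide (SGRGK(Ac)GGK(Ac)GLGK(Ac)GGAK(Ac)RHRK(Biotin)) from the bromodomain. Run in duplicate on one plate.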

[4] = target: Bromodomain testis-specific protein (Homo sapiens) (UniProt Q58F21); assay: Binding affinity to BRDT assessed as change in melting temperature at 100 uM by differential scanning fluorimetry; outline: as §1
[5] = target: T2, Bromodomain-containing protein 4 (Homo sapiens, UniProt O60885); assay: Binding affinity to second bromodomain of BRD4 assessed as change in melting temperature at 100 uM by differential scanning fluorimetry; outline: as §1
[6] = target: T3, Bromodomain adjacent to zinc finger domain protein 2B (Homo sapiens, UniProt Q9UIF8); assay: Binding affinity to BAZ2B assessed as change in melting temperature at 100 uM by differential scanning fluorimetry; outline: as §1
[7] = target: Bromodomain-containing protein 3 (Homo sapiens) (UniProt Q15059); assay: Binding affinity to second bromodomain of BRD3 assessed as change in melting temperature at 100 uM by differential scanning fluorimetry; outline: as §1
[8] = target: Protein polybromo-1 (Homo sapiens) (UniProt Q86U86); assay: Binding affinity to PB1 assessed as change in melting temperature at 100 uM by differential scanning fluorimetry; outline: as §1
[9] = target: T2, Bromodomain-containing protein 4; assay: Displacement of H4Ac4 peptide from first bromodomain of human BRD4 by peptide displacement assay; outline: as §2
[10] = Binding affinity to LOC93349 assessed as change in melting temperature at 100 uM by differential scanning fluorimetry; outline: as §1
CREB-binding protein [11] = target: T4, CREB-binding protein (Homo sapiens, UniProt Q92793); assay: Displacement of H3K56Ac from human CREBBP by peptide displacement assay
CREB-binding protein [12] = target: T4, CREB-binding protein; assay: Binding affinity to CREBBP assessed as change in melting temperature at 100 uM by differential scanning fluorimetry; outline: as §1
[13] = target: T2, Bromodomain-containing protein 4; assay: Binding affinity to first bromodomain of BRD4 assessed as change in melting temperature at 100 uM by differential scanning fluorimetry; outline: as §1
[14] = target: T1, Bromodomain-containing protein 2; assay: Binding affinity to first bromodomain of BRD2 assessed as change in melting temperature at 100 uM by differential scanning fluorimetry; outline: as §1
Target sequence in this assay (P25440 whole entry, looked up): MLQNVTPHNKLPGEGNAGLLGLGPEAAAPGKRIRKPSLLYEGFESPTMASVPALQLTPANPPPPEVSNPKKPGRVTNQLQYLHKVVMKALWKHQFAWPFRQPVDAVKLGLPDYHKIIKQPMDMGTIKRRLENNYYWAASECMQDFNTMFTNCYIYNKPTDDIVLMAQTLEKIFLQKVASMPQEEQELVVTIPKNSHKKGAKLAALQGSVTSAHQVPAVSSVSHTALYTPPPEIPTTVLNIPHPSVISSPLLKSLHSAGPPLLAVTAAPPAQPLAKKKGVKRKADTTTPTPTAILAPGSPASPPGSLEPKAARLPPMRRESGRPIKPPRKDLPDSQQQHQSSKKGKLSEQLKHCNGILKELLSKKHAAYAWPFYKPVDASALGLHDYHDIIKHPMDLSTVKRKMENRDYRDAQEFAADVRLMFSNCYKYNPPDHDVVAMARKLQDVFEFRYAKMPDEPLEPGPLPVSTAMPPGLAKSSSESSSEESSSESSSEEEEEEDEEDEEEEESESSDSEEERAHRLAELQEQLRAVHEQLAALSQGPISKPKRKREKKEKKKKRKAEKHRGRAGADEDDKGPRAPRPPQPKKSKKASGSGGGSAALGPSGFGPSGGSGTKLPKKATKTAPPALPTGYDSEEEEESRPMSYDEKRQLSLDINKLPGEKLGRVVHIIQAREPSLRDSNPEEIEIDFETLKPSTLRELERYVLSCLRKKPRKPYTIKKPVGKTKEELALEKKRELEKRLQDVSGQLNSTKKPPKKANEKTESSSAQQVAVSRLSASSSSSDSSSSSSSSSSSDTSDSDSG

[15] = target: T1, Bromodomain-containing protein 2; assay: Binding affinity to second bromodomain of BRD2 assessed as change in melting temperature at 100 uM by differential scanning fluorimetry; outline: as §1
Target sequence in this assay (P25440 whole entry, looked up): as above

[16] = target: T3, Bromodomain adjacent to zinc finger domain protein 2B; assay: Inhibition of BAZ2B
CREB-binding protein [17] = target: T4, CREB-binding protein; assay: Inhibition of CREBBP
Outline: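 AlphaScreen peptide-displacement assay with the CREBBP bromodomain, using a biotinylated H3K56Ac histone peptide as the displaced ligand. Each concentration was run in duplicate on the same plate. IC50 was obtained by sigmoidal curve fitting of the duplicate data and reported with 95% confidence intervals, taken from a single assay.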

Sequence of Protein polybromo-1 (Homo sapiens) (Q86U86 whole entry): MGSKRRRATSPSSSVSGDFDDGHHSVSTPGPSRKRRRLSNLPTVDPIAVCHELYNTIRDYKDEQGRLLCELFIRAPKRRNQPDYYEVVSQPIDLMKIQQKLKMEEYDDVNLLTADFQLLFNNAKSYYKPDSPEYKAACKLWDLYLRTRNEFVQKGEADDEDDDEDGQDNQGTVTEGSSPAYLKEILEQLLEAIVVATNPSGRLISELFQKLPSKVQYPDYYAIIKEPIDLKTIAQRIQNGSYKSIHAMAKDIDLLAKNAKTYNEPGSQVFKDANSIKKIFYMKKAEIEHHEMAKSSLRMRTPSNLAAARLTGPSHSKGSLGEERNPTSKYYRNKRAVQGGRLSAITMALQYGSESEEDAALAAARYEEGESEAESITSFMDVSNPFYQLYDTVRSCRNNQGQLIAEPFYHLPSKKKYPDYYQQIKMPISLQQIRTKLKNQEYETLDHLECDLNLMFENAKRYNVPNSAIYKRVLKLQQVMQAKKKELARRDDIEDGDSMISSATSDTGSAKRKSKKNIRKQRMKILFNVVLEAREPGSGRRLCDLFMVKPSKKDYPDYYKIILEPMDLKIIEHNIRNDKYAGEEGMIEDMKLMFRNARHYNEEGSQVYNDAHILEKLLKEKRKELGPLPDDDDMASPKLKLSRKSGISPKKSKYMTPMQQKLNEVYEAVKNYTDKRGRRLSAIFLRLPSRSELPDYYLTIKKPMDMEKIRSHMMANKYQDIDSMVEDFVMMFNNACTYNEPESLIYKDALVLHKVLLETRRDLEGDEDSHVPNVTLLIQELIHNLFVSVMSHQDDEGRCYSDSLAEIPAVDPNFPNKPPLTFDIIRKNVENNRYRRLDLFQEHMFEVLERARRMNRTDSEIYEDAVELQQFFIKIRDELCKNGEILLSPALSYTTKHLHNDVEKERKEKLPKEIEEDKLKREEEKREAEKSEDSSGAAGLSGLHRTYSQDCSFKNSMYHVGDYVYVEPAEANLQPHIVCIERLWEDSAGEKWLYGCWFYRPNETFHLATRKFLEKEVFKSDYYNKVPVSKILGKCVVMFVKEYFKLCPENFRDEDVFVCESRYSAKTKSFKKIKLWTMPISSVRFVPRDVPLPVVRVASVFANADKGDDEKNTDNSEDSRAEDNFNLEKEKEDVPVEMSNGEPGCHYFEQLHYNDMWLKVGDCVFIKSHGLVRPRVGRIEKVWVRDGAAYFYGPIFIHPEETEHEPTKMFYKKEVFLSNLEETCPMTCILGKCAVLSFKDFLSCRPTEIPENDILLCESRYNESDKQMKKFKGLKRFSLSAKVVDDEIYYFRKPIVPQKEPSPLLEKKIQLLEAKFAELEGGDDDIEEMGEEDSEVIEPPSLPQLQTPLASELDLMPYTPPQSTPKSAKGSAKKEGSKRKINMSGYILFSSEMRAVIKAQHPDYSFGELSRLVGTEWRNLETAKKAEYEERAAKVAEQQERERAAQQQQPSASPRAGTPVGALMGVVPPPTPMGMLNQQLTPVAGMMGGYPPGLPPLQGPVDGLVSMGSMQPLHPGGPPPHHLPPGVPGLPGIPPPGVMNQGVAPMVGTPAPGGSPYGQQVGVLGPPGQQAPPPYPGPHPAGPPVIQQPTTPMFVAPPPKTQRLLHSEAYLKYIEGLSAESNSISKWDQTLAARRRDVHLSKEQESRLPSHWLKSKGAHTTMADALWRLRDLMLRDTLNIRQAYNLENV
T3 sequence (Q9UIF8 whole entry, the tested form may be a part): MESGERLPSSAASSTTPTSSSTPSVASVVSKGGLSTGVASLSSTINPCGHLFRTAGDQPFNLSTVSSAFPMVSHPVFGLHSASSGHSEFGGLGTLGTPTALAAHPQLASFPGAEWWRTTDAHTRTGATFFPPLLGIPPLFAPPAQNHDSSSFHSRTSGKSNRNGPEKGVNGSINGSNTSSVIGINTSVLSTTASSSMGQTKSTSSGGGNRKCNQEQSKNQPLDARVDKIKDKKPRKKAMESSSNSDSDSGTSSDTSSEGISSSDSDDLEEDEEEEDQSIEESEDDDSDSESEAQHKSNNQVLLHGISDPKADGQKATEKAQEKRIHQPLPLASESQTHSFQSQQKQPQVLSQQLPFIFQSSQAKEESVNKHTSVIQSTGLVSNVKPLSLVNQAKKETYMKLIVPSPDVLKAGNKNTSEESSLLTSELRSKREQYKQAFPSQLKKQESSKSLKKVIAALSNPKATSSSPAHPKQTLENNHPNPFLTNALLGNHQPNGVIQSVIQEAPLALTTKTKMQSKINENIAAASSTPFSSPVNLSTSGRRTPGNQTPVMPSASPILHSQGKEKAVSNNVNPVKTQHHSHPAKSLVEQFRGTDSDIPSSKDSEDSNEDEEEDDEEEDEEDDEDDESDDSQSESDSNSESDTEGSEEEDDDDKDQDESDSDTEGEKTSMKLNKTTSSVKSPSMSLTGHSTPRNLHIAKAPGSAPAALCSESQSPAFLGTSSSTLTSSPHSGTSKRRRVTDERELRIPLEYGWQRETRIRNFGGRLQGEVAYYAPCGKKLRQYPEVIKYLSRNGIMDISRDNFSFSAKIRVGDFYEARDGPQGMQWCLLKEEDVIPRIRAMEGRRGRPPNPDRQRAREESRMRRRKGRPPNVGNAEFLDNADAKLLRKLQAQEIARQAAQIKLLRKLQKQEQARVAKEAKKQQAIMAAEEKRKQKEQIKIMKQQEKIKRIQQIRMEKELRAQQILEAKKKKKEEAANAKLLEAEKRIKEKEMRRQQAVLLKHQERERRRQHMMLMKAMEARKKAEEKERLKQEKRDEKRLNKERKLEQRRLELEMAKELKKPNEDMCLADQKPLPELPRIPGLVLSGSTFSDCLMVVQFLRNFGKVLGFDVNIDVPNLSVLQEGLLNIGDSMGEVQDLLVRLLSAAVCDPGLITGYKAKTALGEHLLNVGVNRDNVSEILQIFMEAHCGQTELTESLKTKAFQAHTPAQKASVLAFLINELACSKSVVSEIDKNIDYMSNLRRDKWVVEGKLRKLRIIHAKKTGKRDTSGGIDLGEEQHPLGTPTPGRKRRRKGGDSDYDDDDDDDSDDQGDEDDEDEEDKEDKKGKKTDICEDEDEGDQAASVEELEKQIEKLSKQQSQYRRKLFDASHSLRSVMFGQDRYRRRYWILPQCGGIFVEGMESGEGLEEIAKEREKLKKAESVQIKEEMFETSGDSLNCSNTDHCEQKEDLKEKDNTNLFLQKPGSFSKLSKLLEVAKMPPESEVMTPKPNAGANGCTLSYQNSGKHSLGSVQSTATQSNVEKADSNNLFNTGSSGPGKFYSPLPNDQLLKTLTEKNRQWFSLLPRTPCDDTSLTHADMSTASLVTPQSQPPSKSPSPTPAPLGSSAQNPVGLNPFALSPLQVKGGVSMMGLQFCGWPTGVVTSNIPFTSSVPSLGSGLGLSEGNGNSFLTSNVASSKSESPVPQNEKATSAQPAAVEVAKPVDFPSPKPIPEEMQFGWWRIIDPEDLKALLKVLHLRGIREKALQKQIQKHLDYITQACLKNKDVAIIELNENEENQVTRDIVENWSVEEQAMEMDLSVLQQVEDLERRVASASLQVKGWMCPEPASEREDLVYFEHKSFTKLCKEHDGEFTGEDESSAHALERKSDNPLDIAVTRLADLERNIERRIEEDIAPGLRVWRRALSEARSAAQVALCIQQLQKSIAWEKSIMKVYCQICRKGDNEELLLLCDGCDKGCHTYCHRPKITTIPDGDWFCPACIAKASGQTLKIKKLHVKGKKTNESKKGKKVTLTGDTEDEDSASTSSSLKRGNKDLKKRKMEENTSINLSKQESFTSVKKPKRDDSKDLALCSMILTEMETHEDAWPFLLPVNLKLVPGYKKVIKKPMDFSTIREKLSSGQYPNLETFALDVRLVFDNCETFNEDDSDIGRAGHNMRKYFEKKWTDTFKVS

Structure (SMILES)	ΔTm [1] [°C]	ΔTm [2] [°C]	IC50 [3] [µM]	ΔTm [4] [°C]	ΔTm [5] [°C]	ΔTm [6] [°C]	ΔTm [7] [°C]	ΔTm [8] [°C]	IC50 [9] [µM]	ΔTm [10] [°C]	IC50 (CREB-binding protein [11]) [µM]	ΔTm (CREB-binding protein [12]) [°C]	ΔTm [13] [°C]	ΔTm [14] [°C]	ΔTm [15] [°C]	IC50 [16] [µM]	IC50 (CREB-binding protein [17]) [µM]
Cc1noc(C)c1-c1ccccc1	1.6	-0.8	34.3	0	2.6	-0.1	1.9	0	84.2	-0.6	> 200	0.6	2	0.9	2.1		
CCOc1cccc(-c2c(C)noc2C)c1	2.7		7.4	-0.4	4		4.2	-0.2	23.2	-0.9	86.9	0.7	2.8	1.3	3.7		
CCOc1cc(-c2c(C)noc2C)cc(C(C)O)c1 (racemic)	8.5		1.6	3.5	8		8.9	0	4.8	-0.9	28.1	4	8.5	6.1	8.3		
CCOc1cc(C(C)=O)cc(-c2c(C)noc2C)c1	4.8		2.3		6.5		6	-0.3	7.5	-1	12.9	3.4	5.1	3.2	5.3		
Cc1noc(C)c1-c1cccc(C(C)O)c1 (racemic)	5.3	0	4.2	1.6	6.3	0.2	6.5	0.2	9.7	-0.8	45.4	1.5	5.4	3.3	5.6		
Cc1noc(C)c1-c1ccc2c(c1)CN(C)C(=O)N2	7.2			3.2			6.8	0.7		-0.2	3.4	3.8	8	5.4	6.2		
CN1CCCC1=O [METHYLPYRROLIDONE]																34000	2300
CCOc1cc(C(=O)O)cc(-c2c(C)noc2C)c1	2.2	-0.5	28.2	-0.8	2.2	-0.1	2.6	-0.1	51.2	-1.2	32.2	2.9	2.3	1.1	2.5		
CCOC(=O)c1cc(OCC)cc(-c2c(C)noc2C)c1	3.6		3.3	1.1	3.8		3.8	-0.1	7.7	-0.2	49.4	-0.2	3.7	2.3	3.3		
CC(=O)c1cccc(-c2c(C)noc2C)c1	2		6	-0.2	1.9		2.9	-0.3	24.6	-0.9	55.7	1.2	2.1	1.3	2.6		

From ChEMBL document CHEMBL1828554, “3,5-dimethylisoxazoles act as acetyl-lysine-mimetic bromodomain ligands” (J Med Chem, 2011)
